A selection: hits, their analogues and other compounds. The true share with any hit is near 1.9%.
CHRM4 PAM: human M4 muscarinic receptor positive allosteric modulators, primary screen, CHO-K1 cells, Fluo-8 calcium fluorescence; AID 624126, 2012; CHO-K1 hM4/Gqi5, ACh EC20; 0% = ACh EC20, 100% = maximal ACh; 360,000 compounds, 0.4% hits; activation, % at 3 µM;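 active = activation above its plate's cutoff, the mean activation of sample wells plus 3 SD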
CHRM4 agonist: human M4 muscarinic receptor agonists, primary screen, CHO-K1 cells, Fluo-8 calcium fluorescence; CHO-K1 hM4/Gqi5; vehicle 0%, full acetylcholine response 100%; Muscarinic acetylcholine receptor M4 (Homo sapiens), P08173; 360,000 compounds, 0.14% hits; activation, % at 3 µM;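 active = activation above the run mean over all test wells plus 3 SD, cut at about 32% in these data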;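 also: peak over basal fluorescence ratio per well then scaled between controls; 0% = DMSO wells and 100% = acetylcholine at EC100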
M4 antag: human M4 muscarinic receptor antagonists, primary screen, CHO cells, Fluo-8 calcium fluorescence. CHO-hM4 cells, ACh EC80. 360,000 compounds, 0.73% hits. Muscarinic acetylcholine receptor M4 (Homo sapiens), P08173. AID 624125, 2012. inhibition, % at 3 µM;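 active = inhibition above its plate's cutoff, the mean inhibition of sample wells plus 3 SD, cut at about 27% in these data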;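 also: 0% = acetylcholine EC80 with DMSO and 100% = DMSO without agonist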
M5 PAM: human M5 muscarinic receptor positive allosteric modulators, primary screen, CHO-K1 cells, Fluo-8 calcium fluorescence; CHO-K1 hM5, ACh EC20 PAM; 0% = ACh EC20, 100% = ACh EC100; activation, % at 3 µM; 360,000 compounds, 0.3% hits;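 active = activation above the run cutoff, the mean activation of all test compounds plus 3 SD, cut at about 18% in these data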
Target sequence (P08912 whole entry, looked up): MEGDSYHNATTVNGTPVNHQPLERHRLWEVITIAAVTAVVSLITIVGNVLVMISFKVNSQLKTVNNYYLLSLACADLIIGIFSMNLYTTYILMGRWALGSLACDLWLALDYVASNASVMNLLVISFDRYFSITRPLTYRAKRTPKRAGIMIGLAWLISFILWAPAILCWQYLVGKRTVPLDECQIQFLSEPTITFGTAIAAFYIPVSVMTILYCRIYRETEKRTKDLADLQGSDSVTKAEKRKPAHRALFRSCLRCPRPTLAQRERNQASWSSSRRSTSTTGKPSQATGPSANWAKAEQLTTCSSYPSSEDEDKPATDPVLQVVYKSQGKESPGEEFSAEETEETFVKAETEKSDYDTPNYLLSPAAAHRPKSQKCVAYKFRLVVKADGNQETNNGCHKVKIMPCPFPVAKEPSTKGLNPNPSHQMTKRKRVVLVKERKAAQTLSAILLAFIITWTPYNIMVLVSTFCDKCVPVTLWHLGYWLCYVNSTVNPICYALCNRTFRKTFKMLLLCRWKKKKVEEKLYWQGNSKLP
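System: CHO-K1 cell line with stable human muscarinic M5 receptor expression | Also added: EC20 acetylcholine as agonist stimulus | Compound: One concentration, 3 µM final (nominal) | Timing: Fluo-8 loading 80 min at 37 °C plus 30 min room temperature | Measured by: Fluo-8 calcium dye fluorescence, kinetic read | Read-out basis: % activation, ACh-normalized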
CHRM5 agonist: human M5 muscarinic receptor agonists, primary screen, CHO-K1 cells, Fluo-8 calcium fluorescence | AID 624037, 2012 | 360,000 compounds, 0.19% hits | activation, % at 3 µM | CHO-K1 hM5 cells; 0% DMSO wells, 100% maximal acetylcholine response;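 active = activation above the run's mean over test compounds plus 3 SD, cut at about 23% in these data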;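 also: signal is peak over basal fluorescence ratio across the kinetic read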
M5 antag: human M5 muscarinic receptor antagonists, primary screen, CHO cells, Fluo-8 calcium fluorescence. 360,000 compounds, 0.59% hits. inhibition, % at 3 µM. CHO-hM5 cells, ACh EC80;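 active = inhibition above a per-plate cutoff, the mean of that plate's test compounds plus 3 SD, cut at about 27% in these data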;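 also: 0% = acetylcholine EC80 with DMSO and 100% = DMSO without agonist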
The depositor's hits bear a star; ! = not confirmed by another sample.

SMILES	CHRM4 PAM	CHRM4 agonist	M4 antag	M5 PAM	CHRM5 agonist	M5 antag
NS(=O)(=O)c1ccc(CCNCc2cccnc2)cc1	4	0	-11	-3	3	6
Cc1ccc(S(=O)(=O)NCCC(=O)N2CCC(C(N)=O)CC2)cc1C	26*	0	-24	2	-2	-5
C(=C\c1ccccc1)/CN1CCN(C(c2cc3ccccc3o2)c2nnnn2-c2ccc3c(c2)OCCO3)CC1 (stereo not drawn)	-10	1	13	-23	-4	42*
CSc1ccc(C=NNc2ccc(S(=O)(=O)Nc3ccccc3C(=O)O)cc2[N+](=O)[O-])cc1	0	0	1	3	3	7
CN(C)CC#CCC(O)(c1ccccc1)c1ccccc1	-50	0	24	-31	-19	24
CCCCCCCCCCOC(=O)Cn1c(COc2ccccc2)[n+](C)c2ccccc21	-19	2	38*	-16	-1	33*
O=C(c1cccs1)N1CCc2ccccc2C1	3	1	-12	1	-8	-9
Cc1ccccc1S(=O)(=O)NC1OC(=O)C(Cl)=C1Cl (stereo not drawn)	1	0	-6	2	2	-7
CC1Cc2cc(C3(O)C(=O)c4ccccc4C3=O)ccc2N1 (stereo not drawn)	-17	0	31*	4	-7	-2
CCCCn1c(N)c(N(CC)C(=O)c2ccc(C#N)cc2)c(=O)[nH]c1=O	-4	1	-8	8	1	3
CSCCC(N=C(NS(=O)(=O)c1ccccc1)c1ccccc1)C(=O)O (stereo not drawn)	1	1	3	6	-4	4
CN1CCN(C2=Cc3cc(Cl)ccc3Sc3cc(F)ccc32)CC1	-15	9	50*	-29	-10	45*
CCn1c(SCC(=O)Nc2nccs2)nnc1C1CC1	25*	0	-2	4	-2	-3
CC1CCN(C(=O)c2cccc(S(=O)(=O)N3CCCCC3)c2)CC1	9	3	-11	-4	2	-5
O=C(NC(c1cccnc1)C(F)(F)F)c1cc(COc2ccc3c(c2)CCCC3)on1 (stereo not drawn)	-5	10	20	-10	5	29*
CCc1ccccc1NC(=S)N(Cc1cccc(C)c1)c1cccnc1	-4	1	0	-2	-17	18
CC(=O)c1ccc(Nc2nc3ccccc3nc2NS(=O)(=O)c2cccs2)cc1	-3	2	-4	-6	-2	5
CN(C)CCCN1c2ccccc2Sc2ccc(Cl)cc21	-19	13	73*	-18	1	98*
O=C(NNc1ccccc1[N+](=O)[O-])Nc1ccc(Cl)c(Cl)c1	-8	15	15	-18	12	29*
O=C(N/N=C1/CCSC1)c1cc(Br)ccc1O	-4	8	-5	-18	-1	45*
CN1CCN(CC#CC(C)(O)C2CC3C=CC2C3)CC1 (stereo not drawn)	1	0	5	-3	-8	-1
CN(C)c1ccc(N2CN=C3SCC(=O)N3C2)cc1	0	1	-2	-4	1	-4
O=C1C=CC2(C=C1)O[C@H](Cc1ccccc1)[C@@H](Cc1ccccc1)O2	-7	2	62*	-1	4	16
CCOC(=O)N1CCN(c2ncc(C(F)(F)F)cc2Cl)CC1	23*	1	-6	-4	-5	-8
Cc1noc(C)c1S(=O)(=O)Nc1ccc(C(=O)N2CCc3ccccc3C2)cc1	-1	3	-1	20*	-2	-18
SMILES	CHRM4 PAM	CHRM4 agonist	M4 antag	M5 PAM	CHRM5 agonist	M5 antag
Cc1ccccc1CN1CCC(CNC(=O)C2CCCN(c3ncnc4c3nc3n4CCCCC3)C2)CC1 (stereo not drawn)	-22	3	63*	-15	-10	16
Cc1cnc(CNC(=O)c2csc(COCCO)n2)cn1	5	1	-7	-1	0	-1
COC(=O)c1[nH]c2c(c1C)C(=O)CC(c1cccs1)C2 (stereo not drawn)	30*	10	12	0	-7	5
Cc1c(S(=O)(=O)Nc2ccc(Oc3ccccc3)cc2)c(=O)n(C)c(=O)n1C	-8	4	6	-8	0	6
CCc1ccc(C2C(C#N)=C(N)SC(N)=C2C#N)cc1	-13	46*	1	-13	16	0
COc1ccc(S(=O)(=O)N2CCCC2)cc1NC(=O)c1ccccc1F	4	2	-2	2	-2	2
CC(=O)c1c(N2CCN(c3ccccc3)CC2)nc(=S)n(-c2ccccc2)c1C	-9	1	1	4	-7	-4
O=C(CC1C(=O)NCCN1CC1CCCCC1)NCc1ccc(F)cc1F (stereo not drawn)	4	1	-10	12	-1	-7
CCOC(=O)c1oc2ccc(CNCCO)c(Cl)c2c1C	2	1	-1	2	-4	-2
O=C(Cc1ccc(Cl)cc1Cl)Nc1ccncc1Cl	-6	11	3	-13	3	30*
COc1ccc(NS(=O)(=O)c2ccc(-c3coc(C)n3)cc2)cc1	5	10	0	3	5	-5
COc1ccc(Cl)cc1N(CC(=O)NC(C)(C)C)S(=O)(=O)c1ccc(C)c([N+](=O)[O-])c1	22*	1	-4	11	-6	0
O=C(C1CCN(S(=O)(=O)N2CCC3(CC2)OCCO3)CC1)N1CCc2ccccc2C1	3	6	-1	-2	5	-4
CC(=O)Nc1ccc(NC(=O)C(C)N(C)CC(=O)Nc2ccccc2Br)cc1 (stereo not drawn)	1	1	0	4	0	7
O=C(O)c1cnc2[nH]c3ccccc3n2c1=O	-12	0	-4	3	4	-1
CSc1cccc(NC(=O)Cc2ccccc2[N+](=O)[O-])c1	6	2	-10	-3	-2	-5
CCCCNc1c(-c2ccc(OC)c(Sc3ccc(OC)cc3)c2)nc2cnccn12	-3	13	16	-14	-2	19
Cc1ccc(S(=O)(=O)N2CCN(S(=O)(=O)c3ccccc3Br)CC2)cc1	4	0	-6	2	0	-3
O=C(Nc1cnc2ccccc2c1)N1CCOCC1	20*	2	-18	0	-3	-4
